Test results as given in article PMC11881275 (Malaria Journal, 2025).
Entries after “also recorded” stand apart in the source; their conditions may differ.

What was measured:
[1] = in silico predictions ref 77; cited from earlier work
[2] = system: P. falciparum W2 clone; assay: In vitro antimalarial activity via the SYBR Green I assay; assay type: cell-based, Plasmodium falciparum
Procedure, shortened: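 Sorbitol-synchronized parasites in human O+ erythrocytes (0.5% parasitaemia, 2% haematocrit) received twofold dilutions of test compound, 1.56–200 µM final, in triplicate; artemisinin 170 nM was the control. Incubation was 72 h at 37 °C under 5% CO2/5% O2/90% N2. Cells were lysed in Tris/EDTA/saponin/Triton buffer with SYBR Green I, 30 min at 24 °C in the dark; ex 485/em 590 nm, uninfected-RBC blank subtracted. SI = HepG2 CC50 (MTT, 72 h) ÷ IC50.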

[3] = Cytotoxic activity via the MTT method; assay type: cell-based, human; details: human, HepG2 cells
[4] = system: human hepatocellular carcinoma cell line (HepG2); assay: Cytotoxic activity via the MTT method; assay type: cell-based; details: highest concentration tested 500 µM
[5] = system: P. falciparum NF54 gametocytes (stages IV, V); assay: Exflagellation-blocking bioassay; assay type: cell-based, Plasmodium falciparum; details: 1 µM; ≥ 75% high, 25 to 75% average, below 25% inactive
Procedure, shortened: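 Stage IV–V gametocytes were first checked for exflagellation (≥30 exflagellating microgametocytes per 1000 RBC). They were then exposed for 48 h to test compound at 1 µM in triplicate, with DMSO ≤0.5% and DHA 1 µM as controls. Exflagellation was induced in ookinete medium containing xanthurenic acid, 20 min at 24 °C, and counted by microscopy at 1000×. Inhibition ≥75% was classed active.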

Row | Compound | Plasma protein binding [1] | SI (selectivity index) ([2]; CC50 HepG2 divided by IC50 W2) | IC50 ([2]; Plasmodium falciparum, W2, 72 h, read-out: IC50 W2) [µM] | CC50 at 72 h [3] [µM] | viability at 72 h, 500 µM [3] [%] | Cytotoxicity to HepG2 cells (in words) [4] | Potential to block malaria transmission (classification) [5]
1 | COc1cc(NC(C)CCCN)c2ncccc2c1 (stereo not drawn) [primaquine] | high plasm protein binding | – | – | – | – | – | –
2 | OC(c1cc(C(F)(F)F)nc2c(C(F)(F)F)cccc12)C1CCCCN1 (stereo not drawn) [mefloquine] | high plasm protein binding | – | – | – | – | – | –
3 | C[C@@H]1CC[C@H]2[C@@H](C)C(=O)O[C@@H]3O[C@@]4(C)CC[C@@H]1[C@]32OO4 [Artemisinin] | high plasm protein binding | ≥ 23,809 | 0.021 ± 0.004 | ≥ 500 | 100 | – | –
4 | CC(=O)OCc1cn(-c2n[nH]c(C)n2)nn1 [Compound 13d, (1-(5-methyl-1H-1,2,4-triazol-3-yl)-1H-1,2,3-triazol-4-yl)methyl acetate] | – | – | – | ≥ 500 | 80 | non-cytotoxic; also recorded: no cytotoxicity | –
5 | CCN(CC)CCCC(C)Nc1ccnc2cc(Cl)ccc12 (stereo not drawn) [chloroquine] | high plasm protein binding | – | – | – | – | – | –
6 | CC(=O)OCc1cn(-c2n[nH]c(C(F)(F)F)n2)nn1 [Compound 14d, (1-(5-(trifluoromethyl)-1H-1,2,4-triazol-3-yl)-1H-1,2,3-triazol-4-yl)methyl acetate] | – | – | – | ≥ 500 | 93.4 | non-cytotoxic; also recorded: no cytotoxicity | high potential to block malaria transmission; also recorded: strong potential to block malaria transmission
